Reference: ChEMBL document CHEMBL4373742, “Novel thiazolidinedione-hydroxamates as inhibitors of Mycobacterium tuberculosis virulence factor Zmp1” (Eur J Med Chem, 2020)
The source made the active and inactive calls. The rule behind the calls is not given here.

Assays:
[1] = Inhibition of Mycobacterium tuberculosis Zinc metalloprotease-1 using angiotensin 2 as substrate preincubated for 3 mins and measured after 20 mins by MALDI-TOF MS analysis
How it was run: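 Zmp1 digestion of human angiotensin II in NH4HCO3 at 37 °C: 3 min preincubation with inhibitor, then 20 min reaction with recombinant Mtb Zmp1, monitored by MALDI-TOF MS. IC50 derived from slope ratios, inhibited versus control, at three inhibitor concentrations within 20–80 µM.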

[2] = system: Mycobacterium tuberculosis; test: Inhibition of Mycobacterium tuberculosis Zinc metalloprotease-1 at 40 uM using angiotensin 2 as substrate preincubated for 3 mins and measured after 20 mins by MALDI-TOF MS analysis relative to control
How it was run: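 Human angiotensin II substrate in NH4HCO3 was preincubated 3 min at 37 °C with inhibitor in acetone (acetone alone for control). Recombinant Mtb Zmp1 was added and the reaction ran 20 min at 37 °C. Cleavage was followed by MALDI-TOF MS (reflectron positive mode). Inhibition rate at 40 µM was taken as the inverted ratio of time-course slopes, inhibited versus control. Phosphoramidon reference at 40 µM final.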

[3] = Cytotoxicity against mouse RAW264.7 cells assessed as reduction in cell viability after 24 hrs by neutral red dye based assay
How it was run: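 Neutral red uptake assay on RAW264.7 murine macrophages in DMEM + 10% heat-inactivated FCS, 40.000 cells/well, seeded the day before. Two-fold serial dilutions from 128 µM final. Exposure 24 h at 37 °C, 5% CO2; then neutral red for 3 h, extraction with 1:1 ethanol/acetic acid. OD read at 530 nm (reference 620 nm).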

[4] = system: Mycobacterium tuberculosis; test: Antimycobacterial activity against Mycobacterium tuberculosis H37Ra infected in mouse RAW264.7 cells assessed as inhibition of intracellular bacterial growth at 10 uM after 24 hrs by luciferase reporter gene based assay relative to control; format: functional; settings: RAW264.7, 24 h, read-out: INH
How it was run: (§1)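 Murine RAW264.7 macrophages (DMEM + 10% heat-inactivated FCS, 37 °C, 5% CO2; 40.000 cells/well) infected 2 h at 37 °C with luciferase-reporter Mtb H37Ra (pSMT1) at MOI 10. Extracellular bacteria were killed with 100 µg/ml gentamicin for 1 h. Compounds were given at 10 and 100 µM final; isoniazid reference 0.1 µM. After 24 h, cells were lysed in 1% Triton X-100 and read by luminescence after n-decanal addition. Inhibition % was calculated versus untreated control; mean of triplicates.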

[5] = Selectivity index, ratio of CC50 for mouse RAW264.7 cells to MIC90 for antimycobacterial activity against Mycobacterium tuberculosis H37Rv; format: toxicity; settings: read-out: Selectivity Index
[6] = system: Mycobacterium tuberculosis; test: Antimycobacterial activity against Mycobacterium tuberculosis H37Ra infected in mouse RAW264.7 cells assessed as inhibition of intracellular bacterial growth at 10 uM after 24 hrs by luciferase reporter gene based assay; format: functional, organism-based; how it was run: as §1
[7] = system: Mycobacterium tuberculosis; test: Antimycobacterial activity against Mycobacterium tuberculosis H37Ra infected in mouse RAW264.7 cells assessed as inhibition of intracellular bacterial growth at 100 uM after 24 hrs by luciferase reporter gene based assay relative to control; format: functional; settings: RAW264.7, 24 h; how it was run: as §1
[8] = system: Mycobacterium tuberculosis; test: Antimycobacterial activity against Mycobacterium tuberculosis H37Ra infected in mouse RAW264.7 cells assessed as inhibition of intracellular bacterial growth at 100 uM after 24 hrs by luciferase reporter gene based assay; format: functional, organism-based; how it was run: as §1

SMILES	IC50 [1]	inhibition [2]	CC50 at 24 h [3]	percent inhibition of intracellular bacterial growth at 10 µM [4]	selectivity ratio [5]	inhibition [6]	inhibition in vivo at 100 µM [7]	inhibition [8]
O=C(CN1C(=O)CSC1=O)NOCc1ccccc1	20 to 160 µM	31.9%	> 128 µM					
CC(C(=O)NOCc1ccccc1)N1C(=O)S/C(=C\c2ccc(F)cc2)C1=O (centres undefined)	20 to 160 µM	95.8%	> 128 µM	25.1%				
CCCC/C=C1\SC(=O)N(C(C)C(=O)NOCc2ccccc2)C1=O (centres undefined)	20 to 160 µM	37.1%	43.9 µM		> 0.7	inactive		
O=C(CN1C(=O)S/C(=C\c2ccc(C(F)(F)F)cc2)C1=O)NOCc1ccccc1	38 µM	64.9%	> 128 µM	48.8%			70.4%	
C=CCONC(=O)CN1C(=O)S/C(=C\CCCC)C1=O	18 µM	89.9%	> 128 µM		> 2.1			Active
C=CCONC(=O)C(C)N1C(=O)S/C(=C\c2ccc(C(F)(F)F)cc2)C1=O (centres undefined)	20 to 160 µM	44.5%	> 128 µM			inactive		
C=CCONC(=O)CN1C(=O)S/C(=C\c2ccc(F)cc2)C1=O	20 to 160 µM	69.8%	> 128 µM					
CC/C(=C(\c1ccccc1)c1ccc(OCCN(C)C)cc1)c1ccccc1 [TAMOXIFEN]			11.1 µM					
C=CCONC(=O)CN1C(=O)S/C(=C\c2ccccc2)C1=O	20 to 160 µM	59%	> 128 µM					
CC(C(=O)NOCc1ccccc1)N1C(=O)S/C(=C\c2ccccc2)C1=O (centres undefined)	20 to 160 µM	93.3%	> 128 µM	46.9%				
CC(C(=O)NOCc1ccccc1)N1C(=O)CSC1=O (centres undefined)	20 to 160 µM	78.1%	> 128 µM					
CCCC/C=C1\SC(=O)N(CC(=O)NOCc2ccccc2)C1=O	20 to 160 µM	99.8%	> 128 µM			inactive		
O=C(CN1C(=O)S/C(=C\c2ccc(F)cc2)C1=O)NOCc1ccccc1	20 to 160 µM	78.3%	> 128 µM	20.6%				
C=CCONC(=O)C(C)N1C(=O)S/C(=C\c2ccc(F)cc2)C1=O (centres undefined)	20 to 160 µM	95.5%	> 128 µM					
CC(C)C[C@H](NP(=O)(O)O[C@@H]1O[C@@H](C)[C@H](O)[C@@H](O)[C@H]1O)C(=O)N[C@@H](Cc1c[nH]c2ccccc12)C(=O)O [PHOSPHORAMIDON]	20 to 160 µM	78%						
C=CCONC(=O)C(C)N1C(=O)S/C(=C\CCCC)C1=O (centres undefined)	20 to 160 µM	34.7%	> 128 µM					
C=CCONC(=O)CN1C(=O)S/C(=C\c2ccc(C(F)(F)F)cc2)C1=O	20 to 160 µM	87.2%	> 128 µM			inactive		
C=CCONC(=O)C(C)N1C(=O)CSC1=O (centres undefined)	20 to 160 µM	57.9%	> 128 µM	21.6%				
O=C(CN1C(=O)S/C(=C\c2ccccc2)C1=O)NOCc1ccccc1	20 to 160 µM	59.5%	> 128 µM	38.3%				
CC(C(=O)NOCc1ccccc1)N1C(=O)S/C(=C\c2ccc(C(F)(F)F)cc2)C1=O (centres undefined)	20 to 160 µM	16.3%	> 128 µM	19.4%				
C=CCONC(=O)CN1C(=O)CSC1=O	20 to 160 µM	92.2%	> 128 µM	30.2%				
C=CCONC(=O)C(C)N1C(=O)S/C(=C\c2ccccc2)C1=O (centres undefined)	20 to 160 µM	13%	> 128 µM					
